Published values collected from several papers.
Compare with care: the assays were run in different laboratories.
Target: Serine/threonine-protein kinase PAK 5 (PAK5, Homo sapiens, UniProt Q9P286)

Compound	effect on	method	tested at	remaining binding
CO[C@H]1CC[C@H](CNc2ccc(S(=O)(=O)NC(=O)c3ccc(N4CCN(CC5=C(c6ccc(Cl)cc6)CC(C)(C)CC5)CC4)cc3Oc3cnc4[nH]ccc4c3)cc2[N+](=O)[O-])CC1	cell-free assay	competition with immobilised ligand	1 µM	99%
O=C(NCCCN1CCOCC1)c1ccc(Nc2nccc(-c3cc4ccccc4s3)n2)cc1	binding	competition with immobilised ligand	1 µM	81%
COc1ncc2cc3ccccc3nc2c1C#N	cell-free assay	competition with immobilised ligand	5 µM	100%
O=C(NCCCN1CCOCC1)c1ccc(Nc2ncc(Cl)c(-c3ccc(Cl)s3)n2)cc1	binding	competition with immobilised ligand	1 µM	73%
COc1ccc2c(O[C@@H]3C[C@H]4C(=O)N[C@]5(C(=O)O)CC5/C=C\CCCCC[C@H](NC(=O)OC5CCCC5)C(=O)N4C3)cc(-c3csc(NC(=O)C(C)C)n3)nc2c1C (some centres unmarked)	cell-free assay	competition with immobilised ligand	1 µM	100%
N[C@@H]1CCN(c2nccc(-c3cnn4ncccc34)n2)C1	binding	–	1 µM	78%
Nc1ncc2c(n1)-c1c([nH]c3ccc(C#CC4CC4)cc13)CCCC2	binding	competition with immobilised ligand	1 µM	97%
COc1cnc(Nc2cccc(S(N)(=O)=O)c2)nc1N1CCN(c2ccccc2)CC1	binding	competition with immobilised ligand	1 µM	69%
COc1ccc2c(c1)O[C@H](c1ccc(OC)c(OC)c1)C[C@@H]2NC(=O)C1(c2ccc3c(c2)OC(F)(F)O3)CC1	cell-free assay	competition with immobilised ligand	1 µM	100%
CC1CCCN1c1nccc(-c2cnn3ncccc23)n1 (centres unmarked)	binding	–	1 µM	70%
CN(C)c1ncnc(-c2ccc3nc(Nc4cc(CN5CCN(C(=O)CC(F)(F)F)CC5)ccn4)[nH]c3c2)c1Cl	cell-free assay	competition with immobilised ligand	1 µM	85%
c1cnn2ncc(-c3ccnc(N4CCC45COC5)n3)c2c1	binding	–	1 µM	85%
CC1=C(C#N)C(c2ccc3c(c2)c(NC(=O)c2ccccc2C)nn3C)C(C#N)=C(C)N1	cell-free assay	competition with immobilised ligand	1 µM	100%
CN(c1nccc(-c2cnn3ncccc23)n1)C1CC1	binding	–	1 µM	100%
C[C@@H](c1ccc(-n2cnc3c(N)ncnc32)cc1)N1CCc2nn(C)c(Cc3ccccc3)c2C1=O	binding	competition with immobilised ligand	0.1 µM	69%
Cc1cnc(Nc2ccc(C(=O)N3CCC(N4CCCC4)CC3)cc2)nc1-c1cc2ccccc2s1	binding	competition with immobilised ligand	1 µM	68%
COc1ccnn2ncc(-c3ccnc(N(C)C)n3)c12	binding	–	1 µM	94%
O=C(NCC1CCOCC1)c1n[nH]cc1NC(=O)c1c(F)cccc1F	binding	competition with immobilised ligand	1 µM	79%
CS(=O)(=O)N1CCCC(NC(=O)[C@H](CCC2CCCCC2)NC(=O)c2ccc(CNc3ncnc4c3nnn4-c3ccccc3)cc2)C1 (some centres unmarked)	cell-free assay	competition with immobilised ligand	0.1 µM	100%
F[C@@H]1CCN(c2nccc(-c3cnn4ncccc34)n2)C1	binding	–	1 µM	100%
